NF-kB expr up: activators of NF-kB expression in neurons, primary screen, cell-based, HTS. human neuronal cells, NF-kB reporter expression; stronger effect = higher value. fold change at 12.5 µM. 190,000 compounds, 1.6% hits; in the data active = fold change above about 3.3
STAT1 act: STAT1 signaling activators, primary screen, cell-based, HTS, luciferase reporter | NIH 3T3 STAT1-luciferase reporter, IFN-gamma, luminescence; 100% = IFN-gamma alone, no compound | activation (% of control), % at 5.5 µM | 200,000 compounds, 2.6% hits | AID 932, 2007;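 active = activation above the screen-wide mean activation plus 3 SD, cut at about 130% in these data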;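 note: raw ratio to IFN-gamma control signal so 100% means no change and 0% no light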
FLuc inh counter: firefly luciferase enzyme inhibitors, primary screen, artefact control for luciferase-based inhibitor screens, biochemical, luminescence, ATPLite. 10 min. inhibition, % at 10 µM. 200,000 compounds, 1.5% hits;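 active = inhibition above about 50% when tested at 10 µM, limit read from the data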
Target sequence (P08659 whole entry, looked up): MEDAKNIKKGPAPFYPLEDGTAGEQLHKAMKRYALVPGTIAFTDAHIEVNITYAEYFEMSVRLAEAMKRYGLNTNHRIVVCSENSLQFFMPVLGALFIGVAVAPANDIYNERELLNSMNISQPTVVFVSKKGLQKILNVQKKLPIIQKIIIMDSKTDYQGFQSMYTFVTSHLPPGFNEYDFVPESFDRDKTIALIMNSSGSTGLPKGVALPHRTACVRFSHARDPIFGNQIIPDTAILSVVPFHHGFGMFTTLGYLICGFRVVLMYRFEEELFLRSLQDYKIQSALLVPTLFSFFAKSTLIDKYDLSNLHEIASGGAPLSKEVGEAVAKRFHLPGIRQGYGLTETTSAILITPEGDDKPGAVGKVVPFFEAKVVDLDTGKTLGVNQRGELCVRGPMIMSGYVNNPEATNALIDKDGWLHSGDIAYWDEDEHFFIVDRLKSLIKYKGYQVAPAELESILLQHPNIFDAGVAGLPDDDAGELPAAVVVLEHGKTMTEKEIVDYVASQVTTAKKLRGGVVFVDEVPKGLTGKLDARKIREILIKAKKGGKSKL
APP 5'UTR act: activators of APP 5'UTR luciferase reporter, primary screen, SH-SY5Y cells. AID 1276, 2008. SH-SY5Y APP 5'UTR luciferase reporter, luminescence; zero percent = DMSO vehicle wells. activation, % at 2 µM. 190,000 compounds, 1% hits;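 active = activation above a set limit, based on mean plus 3 SD of controls, cut at about 140% in these data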
FLuc act counter: FLuc activators, initial screening, artefact control for FLuc-dependent activation tests, biochemical, ATPlite luminescence | Luciferin 4-monooxygenase (Photinus pyralis), P08659 | ATPlite luciferase biochemical, 10 min; 0 = ATP-free wells, 1 = DMSO control | 200,000 tested, under 10 active | activation factor at 10 µM;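 active = luciferase activation factor, scaled between plate controls, of at least 2 with compound at 10 µM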
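System: luciferase plus luciferin reagent, cell-free; medium: PBS as buffer for the ATP substrate; dosing: test compounds dosed from 2 mM stocks in 100% DMSO; timing: 10 min post-reagent at room temperature; measured by: luminescence measurement of luciferase light output; evaluation: luciferase activation, seen as luminescence increase over controls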
Rad51 HR inh: human RAD51 strand exchange inhibitors, primary screen, biochemical, fluorescence; hRad51 DNA strand exchange, fluorescence dequenching; inhibition, % at 10 µM; 200,000 compounds, 0.085% hits;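 active = inhibition above 40% at the single screening dose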;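 note: 0% = DMSO control wells and 100% = blanks with heterologous ssDNA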
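Material: Human Rad51 nucleoprotein filaments preassembled on unlabelled ssDNA | Also added: Labelled 47-mer dsDNA for strand exchange | Dosing: Single dose, 10 µM final compound | Schedule: 30-min compound preincubation and 15-min exchange, both room temperature | Technique: Fluorescence dequenching at 485/520 nm | Measure: Percent inhibition relative to plate controls and blanks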
Active calls of the source: *; · = not tested or not shown. This is a sample that favours compounds with a hit; in the whole collection about 3.9% have one here.

SMILES | NF-kB expr up | STAT1 act | FLuc inh counter | APP 5'UTR act | FLuc act counter | Rad51 HR inh
COCCNC(=S)NNc1ccccc1[N+](=O)[O-] | 1.06 | 102.5 | -0.6 | 41.6 | 1 | 29.2
N/C(=N\OC(=O)c1cccc(Cl)c1)c1ccncc1 | 1.12 | 141.3* | 38.8 | 79.5 | 0.6 | 1.2
O=C(/C=C/c1ccc([N+](=O)[O-])cc1)Nc1cccnc1 | 2.24 | 126.8 | 65.0* | 124.4 | 0.3 | 4.4
N#CCSc1ccc(-c2nc3ccccc3[nH]2)cn1 | 1.37 | 118.8 | 58.3* | 41.1 | 0.4 | ·
Cc1ccc(NC(=O)c2ocnc2C)cc1Cl | 2.7 | 144.7* | 12.0 | 73.0 | 0.9 | 1.4
O=C1N/C(=C\c2ccc(O)cc2)C(=O)c2ccccc21 | 0.91 | 77.9 | 93.1* | 20.1 | 0.1 | 7.9
CC(=O)N=c1sc2ccccc2n1C | 1.39 | 96.0 | -4.3 | 1.9 | 1 | 1.5
CCOc1ccsc1C(=O)OC | · | · | · | · | · | 22.8
CCc1cn([C@H]2C[C@H](O)[C@@H](CO)O2)c(=O)[nH]c1=O | 1.14 | 89.5 | 4.6 | -15.2 | 1 | 2.4
COc1ccccc1Oc1ccc(N/C=C/C(=O)c2ccc(C)o2)cc1 | 1.7 | 132.1* | 16.0 | 92.9 | 0.8 | -24.2
CN(C)CCNC(=O)c1sc2cccc(F)c2c1Cl | 1.27 | 102.6 | -9.9 | -18.1 | 1.1 | 8.3
CC(NC(=O)CCc1nnc(CCCc2ccccc2)o1)c1ccccc1 (stereo not drawn) | 2.08 | 128.3 | -4.9 | 29.9 | 1 | -2.9
COc1cccc(C2=NOC(C(=O)N3CCOCC3)C2)c1 (stereo not drawn) | 1.99 | 133.0* | 1.8 | 38.3 | 1 | 0.8
O=C(CC(SCc1ccco1)c1ccc(O)cc1)c1cccs1 (stereo not drawn) | 5.36* | 117.8 | 1.6 | 71.5 | 1 | -12.3
O=C(O)c1ccccc1-c1csc(-c2ccccc2)n1 | 1.7 | 116.2 | 3.9 | 6.3 | 1 | -17.8
COc1cc(/C=N/Nc2ccccn2)ccc1OCC(C)C | 1.49 | 148.1* | 18.6 | 91.1 | 0.8 | -3.3
O=C(Nc1ccc(OC(=O)c2ccco2)cc1)c1ccco1 | 1.29 | 103.1 | 66.3* | 11.3 | 0.3 | 5.4
C=CCOc1ccc(/C=N/Nc2ccccn2)cc1OC | 2.55 | 138.4* | 48.9 | 91.1 | 0.5 | -23.7
O=C(NC(=S)Nc1ccc2c(c1)OCCO2)c1ccccc1 | 4.69* | 128.5 | 68.3* | 178.8* | 0.3 | -4.4
CN(CCc1ccccn1)C(=O)CCC1CCCN(C(=O)c2ccsc2)C1 (stereo not drawn) | 0.99 | 94.6 | -6.7 | 7.5 | 1.1 | ·
CCCCCCCOc1ccc(OC(=O)c2cccnc2)cc1 | 10.5* | 103.4 | -3.7 | 2.6 | 1 | -23.2
CC1CC(C)CN(C(=O)c2ccc(CSc3nc4ccncc4[nH]3)cc2)C1 (stereo not drawn) | 0.66 | 95.0 | -1.0 | -7.8 | 1 | ·
N/C(=N\OC(=O)c1cccs1)c1cccc(Br)c1 | 1.21 | 136.3* | 87.2* | 60.0 | 0.1 | -8.1
CCc1ccc(/C=N\NC(=O)c2ccc(Br)o2)s1 | 2.92 | 146.0* | 42.0 | 49.9 | 0.6 | 5.4
COc1c(OC(C)=O)ccc(/C=C/c2ccc3ccccc3n2)c1[N+](=O)[O-] | 1.06 | 99.0 | 14.2 | 136.4* | 0.9 | 3.1
O=C1CC(c2cccs2)Sc2nc3ccccc3n21 (stereo not drawn) | 3.05 | 129.2* | 20.7 | 116.9 | 0.8 | 5.6
COc1ccc(CSc2nnnn2-c2ccccc2)cc1 | 1.06 | 95.9 | -6.8 | -5.9 | 1.1 | ·
Cc1ccc(/C(N)=N/OC(=O)N2CCOCC2)cc1 | 1.68 | 110.3 | 5.0 | 1.8 | 0.9 | 4.8
O=C(N/N=C/c1cccc(OC(=O)c2ccco2)c1)c1ccc(F)cc1 | 2.29 | 121.8 | 63.2* | 52.6 | 0.4 | ·
CCOC(=O)C1CCN(C(=O)c2ccc(N(C)S(=O)(=O)c3ccc(OC)cc3)cc2)CC1 | 1.1 | 91.9 | -4.9 | 2.5 | 1 | -42.5

Screens from PubChem.
